Measured values published in ChEMBL document CHEMBL3580634, “Discovery of a high affinity and selective pyridine analog as a potential positron emission tomography imaging agent for cannabinoid type 2 receptor” (J Med Chem, 2015).

What was measured:
[1] = molecular target: T1, Cannabinoid receptor 2 (Homo sapiens, UniProt P34972); experiment: Activity at human CB2 receptor expressed in CHO cells assessed as cAMP accumulation incubated for 30 mins by time-resolved FRET assay; format: functional, cell-based
Outline: (§1)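 CHO cells expressing human CB1 or CB2 were seeded 1 day before in DMEM/HT supplement/10% FCS. Medium was replaced with Krebs Ringer bicarbonate buffer containing 1 mM IBMX, 30 min at 30 °C, then compound added for 30 min at 30 °C. cAMP was read by time-resolved FRET (cAMP-Nano-TRF kit) against a standard curve from 10 μM to 0.13 nM. Ten concentrations in triplicate, single experiment.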

[2] = Lipophilicity, log D of the compound in n-octanol/phosphate buffer pH 7.4 by shake flask method; format: physicochemical
[3] = molecular target: Cannabinoid receptor 1 (Homo sapiens, UniProt P21554); experiment: Activity at human CB1 receptor expressed in CHO cells assessed as cAMP accumulation incubated for 30 mins by time-resolved FRET assay; format: functional, cell-based; outline: as §1
[4] = molecular target: T1, Cannabinoid receptor 2; experiment: Displacement of [3H]CP-55,940 from human CB2 receptor expressed in CHO cell membranes
Outline: (§2)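 Membranes from CHO cells expressing human or murine CB2 were incubated with [3H]CP-55,940 in 50 mM Tris, 5 mM MgCl2, 2.5 mM EGTA, 0.1% fatty-acid-free BSA, pH 7.4, 1 h at 30 °C with shaking. Reaction stopped by filtration through PEI-coated GF/B. Ki from nonlinear regression using saturation-derived Kd. Ten concentrations in triplicate.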

[5] = molecular target: Cannabinoid receptor 2 (Mus musculus, UniProt P47936); experiment: Displacement of [3H]CP-55,940 from mouse CB2 receptor expressed in CHO cell membranes; outline: as §2
[6] = test system: CHO; experiment: Selectivity index, ratio of EC50 for human CB1 receptor expressed in CHO cells to EC50 for human CB2 receptor expressed in CHO cells; format: cell-based
[7] = test system: Spleen; experiment: Biodistribution in rat spleen at 0.2 nM incubated for 15 mins in presence of 5 uM CB2 ligand GW405833 by autoradiography; format: ADME; conditions: 0.25 h, 0.0002 µM
Outline: (§3)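 Mouse or rat spleen cryosections (20 μm) were thawed on ice and preconditioned in 50 mM Tris/HCl, 5% BSA, pH 7.4, then incubated 15 min at rt with 0.2 nM radioligand, alone or with 5 μM blocker. Washed in Tris/HCl with 1% BSA and 5% EtOH (2 × 2 min) and water on ice, then exposed 30 min to phosphor imager plates.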

[8] = Lipophilicity, log D of the radio-labeled compound in n-octanol/phosphate buffer pH 7.4 by shake flask method; format: physicochemical
Outline: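 Formulated radiotracer (8 MBq) was added to n-octanol and phosphate buffer pH 7.4, each presaturated with the other, shaken 15 min and centrifuged 5000g 5 min. Radioactivity in both phases was gamma-counted and D taken as their ratio; n = 5.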

[9] = test system: Small intestine; experiment: Biodistribution in Wistar rat small intestine at 6 to 10 MBq, iv measured after 15 mins by gamma counting method; format: ADME, organism-based; conditions: in vivo, 0.25 h
Outline: (§4)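 Male Wistar rats (5 weeks old) received 6–10 MBq (0.03–0.05 nmol) tracer via tail vein. For blocking, 1.5 mg/kg blocker was given iv shortly before the tracer (n = 3). Rats were decapitated under isoflurane at 15 min pi. Organs were weighed and gamma-counted, expressed as normalized %ID/g tissue (per 1 kg body weight). One baseline animal was excluded for paravenous injection.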

[10] = Biodistribution in Wistar rat plasma assessed as intact parent tracer level at 48 MBq, iv measured after 5 mins by radio-TLC method; format: ADME, organism-based; conditions: read-out: Drug uptake
Outline: (§5)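 After iv tracer, rat plasma was taken at 5, 10 and 20 min. Urine and brain were collected at 20 min sacrifice. Plasma was separated at 5000g, 5 min, 4 °C. Proteins in plasma, urine and PBS brain homogenate were precipitated with cold acetonitrile and centrifuged. Supernatants were run by radio-TLC in hexane/EtOAc (1:1), reported as % of total activity.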

[11] = test system: Brain; experiment: Biodistribution in Wistar rat brain at 48 MBq, iv measured after 20 mins by radio-TLC method; format: ADME, organism-based; conditions: in vivo
[12] = test system: Spleen; experiment: Biodistribution in mouse spleen at 0.2 nM incubated for 15 mins by autoradiography; format: ADME; conditions: 0.25 h, 0.0002 µM; outline: as §3
[13] = test system: Liver; experiment: Biodistribution in Wistar rat liver at 6 to 10 MBq, iv measured after 15 mins by gamma counting method; format: ADME, organism-based; conditions: in vivo, 0.25 h; outline: as §4
[14] = Biodistribution in Wistar rat plasma assessed as intact parent tracer level at 48 MBq, iv measured after 20 mins by radio-TLC method; format: ADME, organism-based; conditions: read-out: Drug uptake; outline: as §5
[15] = Stability in mouse plasma assessed as intact compound remaining at 4 MBq at 37 degC incubated for 5 to 20 mins by radio-TLC method; format: ADME, cell-free; conditions: read-out: Stability
Outline: (§6)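 Mouse, rat or human plasma was incubated with formulated radiotracer (4 MBq) at 37 °C with shaking. Aliquots taken at 5, 10, 15 and 20 min were quenched with ice-cold acetonitrile and centrifuged. Supernatant was analysed by radio-TLC in hexane/EtOAc (1:1).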

[16] = test system: Plasma; experiment: Stability in human plasma assessed as compound degradation at 4 MBq at 37 degC […] by radio-TLC method; format: ADME, cell-free; conditions: 40 min
[17] = test system: Spleen; experiment: Biodistribution in Wistar rat spleen at 11 to 18 MBq, iv measured during first 10 mins by PET/CT imaging method; format: ADME, organism-based; conditions: in vivo
Outline: (§7)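 Isoflurane-anaesthetized male Wistar rats received 11–18 MBq (0.06–0.09 nmol) tracer via tail vein. Dynamic PET ran 60 min from injection, then CT. For displacement, 1.5 mg/kg blocker was given iv 10 min after tracer; 2 rats per condition. Temperature held at 37 °C. Reconstruction by 2D-OSEM without attenuation correction. Uptake given as SUV.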

[18] = Drug metabolism in Wistar rat urine assessed as hydrophilic radio-metabolites level at 48 MBq, iv measured after 5 to 20 mins by radio-TLC method; format: ADME, organism-based; conditions: in vivo; outline: as §5
[19] = test system: Spleen; experiment: Biodistribution in Wistar rat spleen at 11 to 18 MBq, iv measured after 10 mins by PET/CT imaging method; format: ADME, organism-based; conditions: in vivo; outline: as §7
[20] = test system: Spleen; experiment: Biodistribution in Wistar rat spleen at 6 to 10 MBq, iv treated with 1.5 mg/kg CB2 ligand GW405833 injected 1 mins after compound dosing by gamma counting method; format: ADME, organism-based; conditions: in vivo
[21] = Biodistribution in Wistar rat plasma assessed as intact parent tracer level at 48 MBq, iv measured after 10 mins by radio-TLC method; format: ADME, organism-based; conditions: read-out: Drug uptake; outline: as §5
[22] = test system: Spleen; experiment: Biodistribution in rat spleen at 0.2 nM incubated for 15 mins by autoradiography; format: ADME; conditions: 0.25 h, 0.0002 µM; outline: as §3
[23] = Stability in rat plasma assessed as intact compound remaining at 4 MBq at 37 degC incubated for 5 to 20 mins by radio-TLC method; format: ADME, cell-free; conditions: read-out: Stability; outline: as §6
[24] = test system: Brain; experiment: Biodistribution in brain of mouse model of LPS-induced neuroinflammation at 10 to 27 MBq, iv treated with 10 mg/kg LPS 5 days before PET scan by PET imaging method; format: ADME, organism-based; conditions: in vivo, 120 h
Outline: (§8)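 Male CD-1 mice got 10 mg/kg LPS (E. coli O111:B4) or saline ip 5 days before PET. Under isoflurane, 10–27 MBq tracer was injected via tail vein, with 60 min PET then CT. For blocking, 2.0 mg/kg blocker or vehicle was given sc 30 min before tracer. Whole-brain ROI was taken on an MRI T2 template, expressed as SUV; n = 2 per condition.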

[25] = test system: Spleen; experiment: Biodistribution in Wistar rat spleen at 11 to 18 MBq, iv treated with 1.5 mg/kg CB2 ligand GW405833 injected 10 mins after compound dosing and measured 15 mins after GW405833 dosing by PET/CT imaging method; format: ADME, organism-based; conditions: in vivo, 0.25 h; outline: as §7
[26] = test system: Spleen; experiment: Biodistribution in Wistar rat spleen at 11 to 18 MBq, iv treated with 1.5 mg/kg CB2 ligand GW405833 injected 10 mins after compound dosing by PET/CT imaging method; format: ADME, organism-based; conditions: in vivo; outline: as §7
[27] = test system: Brain; experiment: Biodistribution in brain of mouse model of LPS-induced neuroinflammation at 10 to 27 MBq, iv treated with 2 mg/kg CB2 ligand GW405833 injected 30 mins before PECT acquisition by PET imaging method; format: ADME, organism-based; conditions: in vivo, 0.5 h; outline: as §8
[28] = test system: Brain; experiment: Biodistribution in Wistar rat brain at 6 to 10 MBq, iv measured after 15 mins by gamma counting method; format: ADME, organism-based; conditions: in vivo, 0.25 h; outline: as §4
[29] = test system: Spleen; experiment: Biodistribution in mouse spleen at 0.2 nM incubated for 15 mins in presence of 5 uM CB2 ligand GW405833 by autoradiography; format: ADME; conditions: 0.25 h, 0.0002 µM; outline: as §3

Chain of Cannabinoid receptor 2 (Mus musculus, UniProt P47936) (P47936 whole entry): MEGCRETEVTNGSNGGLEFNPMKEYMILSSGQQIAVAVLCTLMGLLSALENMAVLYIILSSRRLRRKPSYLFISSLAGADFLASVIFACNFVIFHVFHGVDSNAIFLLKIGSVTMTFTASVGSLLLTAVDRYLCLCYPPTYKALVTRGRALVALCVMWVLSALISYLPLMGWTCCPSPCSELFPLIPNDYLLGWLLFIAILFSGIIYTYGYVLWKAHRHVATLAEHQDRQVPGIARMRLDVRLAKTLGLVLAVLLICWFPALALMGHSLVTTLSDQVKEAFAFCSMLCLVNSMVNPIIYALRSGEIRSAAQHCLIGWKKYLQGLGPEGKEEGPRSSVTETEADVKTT
Chain of Cannabinoid receptor 1 (P21554 whole entry, looked up): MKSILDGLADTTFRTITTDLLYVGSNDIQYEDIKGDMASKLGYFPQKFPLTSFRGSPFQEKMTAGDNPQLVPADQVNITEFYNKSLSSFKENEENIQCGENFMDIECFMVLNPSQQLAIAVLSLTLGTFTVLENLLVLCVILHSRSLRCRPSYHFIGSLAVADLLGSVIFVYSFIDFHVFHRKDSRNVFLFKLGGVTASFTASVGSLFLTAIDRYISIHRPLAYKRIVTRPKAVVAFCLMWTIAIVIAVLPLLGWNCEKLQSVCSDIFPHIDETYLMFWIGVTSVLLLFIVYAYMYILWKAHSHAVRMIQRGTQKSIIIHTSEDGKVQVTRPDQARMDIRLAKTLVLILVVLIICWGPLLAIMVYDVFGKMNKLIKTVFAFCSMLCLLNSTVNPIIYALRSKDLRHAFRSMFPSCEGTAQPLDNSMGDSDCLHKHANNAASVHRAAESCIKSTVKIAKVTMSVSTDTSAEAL
T1 sequence (P34972 whole entry): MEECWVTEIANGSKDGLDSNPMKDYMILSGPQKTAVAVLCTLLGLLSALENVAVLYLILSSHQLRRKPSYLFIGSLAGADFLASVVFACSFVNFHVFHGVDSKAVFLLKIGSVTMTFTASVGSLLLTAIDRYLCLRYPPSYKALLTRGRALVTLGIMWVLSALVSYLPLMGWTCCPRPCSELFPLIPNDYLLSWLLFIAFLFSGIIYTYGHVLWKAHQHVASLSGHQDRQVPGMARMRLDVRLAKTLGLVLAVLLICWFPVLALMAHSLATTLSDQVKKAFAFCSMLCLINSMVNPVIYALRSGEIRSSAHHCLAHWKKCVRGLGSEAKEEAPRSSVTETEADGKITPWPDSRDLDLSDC

Structure (SMILES): COC1CN(c2ccc(C(=O)NC(C)(C)Cc3nnc(C4CCC4)o3)nc2OCC2CC2)C1
- EC50 [1]: 4010 nM
- logD [2]: 3.37
- EC50 [3]: > 10000 nM

Structure (SMILES): CCOC(=O)C(CC)(CC)NC(=O)c1ccc(C2CCCC2)c(OCC2CC2)n1
- Ki [4]: 16.2 nM
- EC50 [1]: 2.9 nM
- Ki [5]: 38.5 nM
- EC50 [3]: > 10000 nM

Structure (SMILES): CCOC(=O)C(CC)(CC)NC(=O)c1ccc(N2CC(OC)C2)c(OCC2CC2)n1
- Ki [4]: 2.5 nM
- Ratio EC50 [6]: > 1000
- Ratio EC50 ([6]; tested as the 11C-labelled form): 150
- EC50 [1]: 4.4 nM
- Ki [5]: 1.8 nM
- EC50 [3]: > 10000 nM

Structure (SMILES): CCOCCOCC(C)(C)c1cc(NC(=O)c2ccc(C3CCCC3)c(OCC3CC3)n2)on1
- Ki [4]: 264 nM
- Ki [5]: 11.7 nM
- EC50 [3]: > 10000 nM

Structure (SMILES): CCC(CC)(NC(=O)c1ccc(N2CC(OC)C2)c(OCC2CC2)n1)C(=O)NCCF
- Ki [4]: 902 nM
- EC50 [1]: 281 nM
- Ki [5]: 421 nM
- logD [2]: 3.43
- EC50 [3]: > 10000 nM

Structure (SMILES): CCOC(=O)C(CC)(CC)NC(=O)c1ccc(N2CC(O[11CH3])C2)c(OCC2CC2)n1
- Drug uptake [7]: Not Active
- logD [8]: 1.94
- Ki [4]: 2.5 nM
- Drug uptake [9]: Active
- remaining at 5 min [10]: 51%
- Drug uptake [11]: Not Active
- Drug uptake [12]: Active
- Drug uptake [13]: Active
- remaining at 20 min [14]: 21%
- remaining at 4 MBq [15]: 84%
- Stability [16]: Stable
- Drug uptake [17]: Active
- Drug metabolism [18]: metabolite_detected
- Drug uptake [19]: Not Active
- Drug uptake [20]: Not Active
- remaining at 10 min [21]: 37%
- Drug uptake [22]: Active
- remaining at 4 MBq [23]: 86%
- Drug uptake [24]: Active
- Drug uptake [25]: Not Active
- Drug uptake [26]: Not Active
- Drug uptake [27]: Not Active
- logD [2]: 1.94
- Drug uptake [28]: Not Active
- Drug uptake [29]: Not Active

Structure (SMILES): CCC(CC)(NC(=O)c1ccc(N2CC(F)(F)C2)c(OCC2CC2)n1)C(=O)NC
- Ki [4]: 179 nM
- EC50 [1]: 4.3 nM
- Ki [5]: 245 nM
- logD [2]: 3.76
- EC50 [3]: > 10000 nM

Structure (SMILES): CC(C)(Cc1nnc(-c2ccc(F)cc2)o1)NC(=O)c1ccc(N2CC(F)(F)C2)c(OCC2CC2)n1
- Ki [4]: 3030 nM
- Ki [5]: 1050 nM
- EC50 [3]: > 10000 nM

Structure (SMILES): CC(C)(NC(=O)c1ccc(N2CC(F)(F)C2)c(OCC2CC2)n1)c1nnc(-c2cccnc2)o1
- Ki [4]: > 10000 nM
- EC50 [1]: 396 nM
- Ki [5]: > 10000 nM
- EC50 [3]: > 10000 nM

Structure (SMILES): COC1CN(c2ccc(C(=O)NCC3(O)CCCCC3)nc2OCC2CC2)C1
- Ki [4]: 2870 nM
- Ki [5]: 2230 nM
- EC50 [3]: > 10000 nM

Structure (SMILES): CCC(CC)(NC(=O)c1ccc(N2CC(F)(F)C2)c(OCC2CC2)n1)C(=O)NCCF
- Ki [4]: 774 nM
- EC50 [1]: 27 nM
- Ki [5]: 403 nM
- EC50 [3]: > 10000 nM
